One may read the IC50 as the midpoint of a concentration-inhibition curve. Low values mean greater potency in that assay, high ones weaker potency in that assay.

The subject of the experiment is Plasmodium falciparum. Put plainly: Antimalarial activity against Plasmodium falciparum FCR3/A2. It is filed as functional, organism-based. As to conditions: FCR-3. The essentials: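 P. falciparum FCR-3/A2 clone cultured in vitro in 24-well plates across a wide concentration range of each compound. Compounds held as 10^-2 M DMSO stocks at -20 °C (stock, not final). Daily blood smears tracked parasite growth. IC50 (50% growth inhibition vs untreated control) came from linear regression of concentration–response data.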
Regarding `CC(=O)O[C@H]1CC(C)(C)[C@]2(O)CCc3c(cc(O)c(C=O)c3C)[C@@]2(C)[C@H]1OC(C)=O` [NORCAESALPININ C], the half-maximal inhibitory concentration (IC50) amounted to 5000 nM.
With `C=C1c2ccoc2C[C@H]2[C@H]1CC[C@@]1(O)C(C)(C)[C@H](OC(C)=O)[C@H](OC(C)=O)[C@H](OC(C)=O)[C@]21C`, half-maximal inhibition (IC50) was put at 200 nM.
The figure for `CC(=O)O[C@H]1[C@@H](OC(C)=O)C(C)(C)[C@]2(O)CCc3c(cc4occc4c3C)[C@@]2(C)[C@H]1OC(C)=O` is 6500 nM; for `CC(=O)O[C@H]1CCC(C)(C)[C@]2(O)C[C@@H]3OC(=O)[C@@H]4c5ccoc5C[C@@H]([C@@H]34)[C@@]12C` [CAESALMIN B] it is 800 nM; for `CC(=O)O[C@H]1CC(C)(C)[C@]2(O)CCc3c(cc4occc4c3C)[C@@]2(C)[C@H]1OC(C)=O` it is 98 nM.
The figure for `CC(=O)O[C@H]1C[C@@H](OC(C)=O)C(C)(C)[C@]2(O)CC[C@H]3C(=O)c4ccoc4C[C@@H]3[C@@]12C` [NORCAESALPININ B] is 260 nM; for `COC(=O)[C@@H]1c2ccoc2C[C@H]2[C@H]1C[C@H](OC(C)=O)[C@@]1(O)C(C)(C)CCC(=O)[C@]21C` [CAESALPININ F] it is 650 nM.
The figure for `CC(=O)O[C@H]1[C@@H](OC(C)=O)C(C)(C)[C@]2(O)CC[C@H]3C(=O)c4ccoc4C[C@@H]3[C@@]2(C)[C@H]1OC(C)=O` [3-O-ACETYLNORCAESALPININ A] is 2000 nM.
Turning to `CC(=O)O[C@H]1C[C@@H](OC(C)=O)C(C)(C)[C@]2(O)CCc3c(cc4occc4c3C)[C@@]12C` [CAESALDEKARINE], the IC50 worked out at 4000 nM.
As for `C=C1c2ccoc2C[C@H]2[C@H]1CC[C@@]1(O)C(C)(C)[C@H](OC(C)=O)C[C@H](OC(C)=O)[C@]21C` [CAESALPININ C], the figure is 760 nM.
The figure for `COC(=O)[C@@H]1c2ccoc2C[C@H]2[C@H]1C[C@H](OC(C)=O)[C@@]1(O)C(C)(C)CC[C@H](OC(C)=O)[C@]21C` [CAESALPININ E] is 6500 nM.
`CC(=O)O[C@H]1CC(C)(C)[C@]2(O)CC[C@H]3C(=O)c4ccoc4C[C@@H]3[C@@]2(C)[C@H]1OC(C)=O` [NORCAESALPININ A]: the IC50 stood at 800 nM.
As for `COC(=O)[C@@H]1c2ccoc2C[C@H]2[C@H]1[C@@H](OC(C)=O)C[C@@]1(O)C(C)(C)CC[C@H](OC(C)=O)[C@]21C` [ACETOXYBONDUCELLPIN C], the figure is 600 nM; as for `CC1(C)CC[C@H](O)[C@]2(C)[C@H]3Cc4occc4[C@H]4C(=O)O[C@@H](C[C@@]12O)[C@@H]43` [CAESALMIN G], over 10000 nM.
Turning to `CC(=O)O[C@H]1CCC(C)(C)[C@]2(O)[C@@H](OC(C)=O)[C@@H]3OC(=O)[C@@H]4c5ccoc5C[C@@H]([C@@H]34)[C@@]12C` [CAESALPININ D], 800 nM corresponded to half-maximal inhibition (IC50).
The figure for `CC(=O)O[C@H]1CCC(C)(C)[C@]2(O)C[C@H](O)[C@H]3C(=O)c4ccoc4C[C@@H]3[C@@]12C` [NORCAESALPININ E] is 90 nM.

(Values after ChEMBL document CHEMBL1158758, “Cassane- and norcassane-type diterpenes from Caesalpinia crista of Indonesia and their antimalarial activity against the growth of Plasmodium falciparum” (J Nat Prod, 2005).)
